Assay results collected from several papers.
Protocols differ between the studies behind these lines.
Target: Proto-oncogene tyrosine-protein kinase Src (SRC, Homo sapiens, UniProt P12931)

Structure (SMILES)	test	conditions	quantity	result
Cc1cc(O)c(-c2ccc([C@@H](C)CN(C)C)cc2)c2c1[nH]c(=O)c1sccc12	enzyme activity, inhibitor	0.1 µM	inhibition	-1.37%
Cc1ccc(NC(=O)c2ccnc(C(F)(F)F)c2)cc1-c1cc(OCCO)nc(N2CCOCC2)c1	binding, competition with immobilised ligand	1 µM	remaining binding	100%
C=CC(=O)N1CCC([C@@H]2CCNc3c(C(N)=O)c(-c4ccc(Oc5ccccc5)cc4)nn32)CC1	enzyme activity, inhibitor	1 µM	inhibition	42%
C#Cc1cc(-c2cc(Nc3nc(N[C@@H](C)c4ccc(F)cn4)ncc3Cl)n[nH]2)ccc1C=O	enzyme activity, inhibitor	0.2 µM	inhibition	37.7%
C[C@H]1CC[C@H](n2c3cnccc3c3cnc(Nc4ccc5c(n4)CCN(C(=O)CO)C5)nc32)CC1	cell-free assay, competition with immobilised ligand	1 µM	remaining binding	65%
CCCCC(=O)Nc1ccc(-c2ccc3ncn(CCC)c(=O)c3c2)cn1	binding, competition with immobilised ligand	0.5 µM	remaining binding	97%
COc1ccc2oc(-c3ccc4nc(N)oc4c3)c/c(=N\c3ccccc3NC(=O)CCN)c2c1	binding	1 µM	remaining binding	72%
CO[C@@H]1[C@H](N(C)C(=O)c2ccccc2)C[C@H]2O[C@]1(C)n1c3ccccc3c3c4c(c5c6ccccc6n2c5c31)C(=O)NC4	enzyme activity, inhibitor	1 µM	inhibition	31%
Cc1cc2c(C(N)=O)c(N)n(-c3c(C)ccc(O)c3C)c2nc1C	enzyme activity, inhibitor, TR-FRET	3.333 µM	inhibition	100%
N#Cc1ccc(NC(=O)Nc2ccccc2)cc1	cell-free assay, competition with immobilised ligand	25 µM	remaining binding	100%
